In one series the test system is MDA-MB-231. In words: Antiproliferative activity against human MDA-MB-231 cells after 48 hrs by MTT assay. As to conditions: MDA-MB-231, 48 h. In kind it is functional, cell-based. In a few lines:
(§1)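 Cells kept in DMEM with 10% FBS and plated at 5 × 10³ per well, then allowed 24 h to attach at 37 °C. Compounds were dissolved as 20 mM DMSO stocks, diluted in medium to a range of concentrations, and applied for 48 h at 37 °C under 5% CO2, with 0.1% DMSO as control. MTT was added for 4 h, formazan dissolved in DMSO, and A570 read. IC50 is the mean of three independent experiments run in quadruplicate.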
For orientation: Formazan colour is commonly taken as a measure of viable cells.

Another series concerns A549. Put plainly: Antiproliferative activity against human A549 cells after 48 hrs by MTT assay. Type of series: functional, cell-based. The conditions noted are these: A549, 48 h. In a few lines: as §1
In series [1] the test system is HepG2. In words: Antiproliferative activity against human HepG2 cells after 48 hrs by MTT assay. In kind it is functional, cell-based. The conditions noted are these: HepG2, 48 h. A digest of the protocol:
as §1

The test system of the next series is MCF7. In words: Antiproliferative activity against human MCF7 cells after 48 hrs by MTT assay. Type of series: functional, cell-based. The conditions noted are these: MCF7, 48 h. A digest of the protocol:
as §1

Series [2] has as its system HepG2. In words: Potency index, ratio of fluorouracil IC50 to compound IC50 for human HepG2 cells. In kind it is functional.
Series [3] is described as follows: Solubility in water at pH 6.4. In kind it is physicochemical.
The nature of series [4]: Solubility in water at pH 1. In kind it is physicochemical.
The test system of series [5] is HepG2. Put plainly: Cell cycle arrest in human HepG2 cells assessed as accumulation at subG1 phase at 1 uM after 48 hrs by propidium iodide staining based flow cytometry (reference value: 2.09%). Type of series: functional. A digest of the protocol:
(§2)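 HepG2 cells grown to about 70% confluence and exposed to […] of compound for 48 h. Cells were then trypsinized, washed in PBS and fixed overnight in ice-cold 70% ethanol. They were treated with RNase (50, final) at 37 °C for 30 min, stained with propidium iodide (50, final), and phase distribution was measured by flow cytometry.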

For series [6], the system named is HepG2. Put plainly: Cell cycle arrest in human HepG2 cells assessed as accumulation at subG1 phase at 5 uM after 48 hrs by propidium iodide staining based flow cytometry (reference value: 2.09%). Type of series: functional. A digest of the protocol:
as §2

The test system of series [7] is HepG2. In words: Cell cycle arrest in human HepG2 cells assessed as accumulation at subG1 phase at 10 uM after 48 hrs by propidium iodide staining based flow cytometry (reference value: 2.09%). Type of series: functional. In a few lines: as §2
Series [8] deals with HepG2. In words: Cell cycle arrest in human HepG2 cells assessed as accumulation at subG1 phase at 20 uM after 48 hrs by propidium iodide staining based flow cytometry (reference value: 2.09%). In kind it is functional. A digest of the protocol:
as §2
In general terms: A flow cytometer gives signals particle by particle.

For series [9], the system named is HepG2. Put plainly: Cell cycle arrest in human HepG2 cells assessed as accumulation at G0/G1 phase at 1 uM after 48 hrs by propidium iodide staining based flow cytometry (reference value: 44.28%). Type of series: functional. In a few lines:
as §2

Series [10] relates to HepG2. Put plainly: Cell cycle arrest in human HepG2 cells assessed as accumulation at G0/G1 phase at 5 uM after 48 hrs by propidium iodide staining based flow cytometry (reference value: 44.28%). In kind it is functional. In a few lines: as §2
Series [11] relates to HepG2. Put plainly: Cell cycle arrest in human HepG2 cells assessed as accumulation at G0/G1 phase at 10 uM after 48 hrs by propidium iodide staining based flow cytometry (reference value: 44.28%). Type of series: functional. In a few lines:
as §2

The subject of series [12] is HepG2. Put plainly: Cell cycle arrest in human HepG2 cells assessed as accumulation at G0/G1 phase at 20 uM after 48 hrs by propidium iodide staining based flow cytometry (reference value: 44.28%). Type of series: functional. A digest of the protocol:
as §2

Series [13] has as its system HepG2. Put plainly: Cell cycle arrest in human HepG2 cells assessed as accumulation at S phase at 1 uM after 48 hrs by propidium iodide staining based flow cytometry (reference value: 28.95%). Type of series: functional. A digest of the protocol: as §2
Series [14] deals with HepG2. Put plainly: Cell cycle arrest in human HepG2 cells assessed as accumulation at S phase at 5 uM after 48 hrs by propidium iodide staining based flow cytometry (reference value: 28.95%). Type of series: functional. In a few lines:
as §2

Series [15] concerns HepG2. Put plainly: Cell cycle arrest in human HepG2 cells assessed as accumulation at S phase at 10 uM after 48 hrs by propidium iodide staining based flow cytometry (reference value: 28.95%). In kind it is functional. A digest of the protocol:
as §2

The test system of series [16] is HepG2. Put plainly: Cell cycle arrest in human HepG2 cells assessed as accumulation at S phase at 20 uM after 48 hrs by propidium iodide staining based flow cytometry (reference value: 28.95%). Type of series: functional. In a few lines:
as §2

The test system of series [17] is HepG2. Put plainly: Cell cycle arrest in human HepG2 cells assessed as accumulation at G2/M phase at 1 uM after 48 hrs by propidium iodide staining based flow cytometry (reference value: 21.54%). In kind it is functional. In a few lines: as §2
Series [18] has as its system HepG2. In words: Cell cycle arrest in human HepG2 cells assessed as accumulation at G2/M phase at 5 uM after 48 hrs by propidium iodide staining based flow cytometry (reference value: 21.54%). In kind it is functional. A digest of the protocol:
as §2

Series [19] deals with HepG2. Put plainly: Cell cycle arrest in human HepG2 cells assessed as accumulation at G2/M phase at 10 uM after 48 hrs by propidium iodide staining based flow cytometry (reference value: 21.54%). In kind it is functional. In a few lines:
as §2

Series [20] has as its system HepG2. Put plainly: Cell cycle arrest in human HepG2 cells assessed as accumulation at G2/M phase at 20 uM after 48 hrs by propidium iodide staining based flow cytometry (reference value: 21.54%). Type of series: functional. A digest of the protocol: as §2
Series [21] concerns HepG2. Put plainly: Cell cycle arrest in human HepG2 cells assessed as accumulation at G2/M phase after 48 hrs by propidium iodide staining based flow cytometry. In kind it is functional. In a few lines:
as §2

≈ marks a conversion by molar mass, not a printed value.

With `COC(=O)CN(C)c1nc(Nc2cccc(OC)c2)ncc1[N+](=O)[O-]`, the IC50 in the series on MDA-MB-231 worked out at 58 µM; in the series with A549, 31.9 µM; in the series on HepG2 [1], 73.4 µM; in the series on MCF7, 93.7 µM.
For `CCOC(=O)CN(Cc1ccccc1)c1nc(Nc2ccccc2)ncc1[N+](=O)[O-]` the same measures were > 100 µM, > 100 µM, 44.4 µM and > 100 µM.
In the same order, the values of `CCOC(=O)CN(Cc1ccccc1)c1nc(NCc2ccccc2)ncc1[N+](=O)[O-]` are 82.4 µM, > 100 µM, 20.9 µM and > 100 µM.
As for `CCOC(=O)CNc1nc(Nc2cccc(OC)c2)ncc1[N+](=O)[O-]`, the IC50 with MDA-MB-231 is 31.3 µM; in the series on A549, 36.1 µM; in the series on HepG2 [1] it was > 100 µM; with MCF7, 35.8 µM.
Regarding `O=c1[nH]cc(F)c(=O)[nH]1` [FLUOROURACIL], the IC50 in the series on MCF7 came out at 30.4 µM. In other words, the double-digit micromolar range.
Take `CCOC(=O)CNc1nc(NCc2ccccc2)ncc1[N+](=O)[O-]`: the concentration for half-maximal inhibition (IC50) in the series on MDA-MB-231 was 22.3 µM; in the series on A549, 74.4 µM; in the series on HepG2 [1] it was > 100 µM; in the series on MCF7 it was 52.4 µM.
In the same order, the values of `COC(=O)CN(C)c1nc(NCCc2ccccc2)ncc1[N+](=O)[O-]` are 44.8 µM, 37 µM, 86.7 µM and 32.5 µM.
In the same order, the values of `CCOC(=O)CN(Cc1ccccc1)c1nc(NC2CCN(S(C)(=O)=O)CC2)ncc1[N+](=O)[O-]` are 75.8 µM, > 100 µM, 57.1 µM and > 100 µM.
In the same order, the values of `CCOC(=O)CNc1nc(NCCc2ccccc2)ncc1[N+](=O)[O-]` are 21.9 µM, 48.2 µM, 71.1 µM and > 100 µM.
For `COC(=O)CN(C)c1nc(Nc2ccc(Cl)cc2)ncc1[N+](=O)[O-]`, the IC50 with MDA-MB-231 turned out to be 21.2 µM; in the series on A549 it was 23.5 µM; with HepG2 [1], 49.8 µM; with MCF7, 60.7 µM.
Consider `CCOC(=O)CNc1nc(Nc2ccc(Cl)cc2)ncc1[N+](=O)[O-]`, for which the 50% inhibitory concentration (IC50) with MDA-MB-231 is 55.5 µM; in the series on A549, > 100 µM; in the series with HepG2 [1], > 100 µM; with MCF7, > 100 µM.
Consider `CCOC(=O)CNc1nc(Nc2ccc(OC)cc2)ncc1[N+](=O)[O-]`, for which the IC50 in the series on MDA-MB-231 is 32.6 µM; with A549 it was > 100 µM; in the series with HepG2 [1], > 100 µM; in the series on MCF7 it was > 100 µM.
Take `CCOC(=O)CN(Cc1ccccc1)c1nc(NCc2cccc(OC)c2)ncc1[N+](=O)[O-]`: the IC50 is 80.7 µM with MDA-MB-231, > 100 µM with A549, 33.6 µM with HepG2 [1] and 57.4 µM in the series on MCF7.
For `CCOC(=O)CNc1ncc([N+](=O)[O-])c(N(CC(=O)OCC)Cc2ccccc2)n1` the same measures were 92.5 µM, > 100 µM, 44.5 µM and > 100 µM.
For `CCOC(=O)CN(Cc1ccccc1)c1nc(Nc2ccc(Cl)cc2)ncc1[N+](=O)[O-]` the same measures were 34.4 µM, > 100 µM, 30.9 µM and > 100 µM.
For `COC(=O)CN(C)c1nc(NCc2ccccc2)ncc1[N+](=O)[O-]` the same measures were 61.1 µM, 79.4 µM, > 100 µM and 85.9 µM.
As for `CCOC(=O)CNc1nc(NC2CCN(S(C)(=O)=O)CC2)ncc1[N+](=O)[O-]`, the IC50 was 80.7 µM with MDA-MB-231, > 100 µM in the series on A549, > 100 µM with HepG2 [1] and > 100 µM in the series with MCF7.
Regarding `COC(=O)CN(C)c1nc(Nc2cc(OC)c(OC)c(OC)c2)ncc1[N+](=O)[O-]`, the IC50 in the series with MDA-MB-231 is 25.9 µM; in the series with A549, > 100 µM; in the series on HepG2 [1], 26.2 µM; in the series on MCF7, 42 µM.
In the same order, the values of `CCOC(=O)CNc1nc(Nc2ccccc2)ncc1[N+](=O)[O-]` are 54.3 µM, > 100 µM, > 100 µM and > 100 µM.
In the same order, the values of `CCOC(=O)CN(Cc1ccccc1)c1nc(Nc2cccc(OC)c2)ncc1[N+](=O)[O-]` are 47.2 µM, > 100 µM, 27.6 µM and > 100 µM.
In the same order, the values of `CCOC(=O)CN(Cc1ccccc1)c1nc(Nc2cc(OC)c(OC)c(OC)c2)ncc1[N+](=O)[O-]` are 40.4 µM, > 100 µM, 37.8 µM and > 100 µM.
With `COC(=O)CN(C)c1nc(NC2CCN(S(C)(=O)=O)CC2)ncc1[N+](=O)[O-]`, the IC50 in the series with MDA-MB-231 was 59.6 µM; in the series with A549 it was > 100 µM; with HepG2 [1], > 100 µM; in the series with MCF7, > 100 µM.
As for `CCOC(=O)CN(Cc1ccccc1)c1nc(NCCc2ccccc2)ncc1[N+](=O)[O-]`, the IC50 was found to be 22.3 µM in the series with MDA-MB-231, 87.3 µM in the series on A549, 10.4 µM in the series on HepG2 [1] and 21 µM in the series with MCF7. In addition, the “Ratio IC50” value in the series on HepG2 [2] came to 3. Besides, the solubility in series [3] came to 3 µg/mL (≈ 6.89 µM); in [4] it was 80.5 µg/mL (≈ 185 µM). Moreover, the Activity with HepG2 [5] is 5.08%; with HepG2 [6], 3.85%; with HepG2 [7], 4.8%; in the series with HepG2 [8] it was 4.91%; in the series on HepG2 [9], 34.03%; in the series with HepG2 [10], 31.26%. For the same compound, the Activity with HepG2 [11] is reported as 30.91%; in the series on HepG2 [12], 29.86%; with HepG2 [13] it was 28.08%; in the series on HepG2 [14] it was 28.28%; in the series on HepG2 [15], 27.02%; in the series with HepG2 [16], 25.75%. Moreover, the Activity in the series with HepG2 [17] was 25.46%; with HepG2 [18] it was 30.83%; in the series on HepG2 [19], 31.94%; with HepG2 [20], 36.85%; in the series on HepG2 [21], “Dose-dependent effect”.
Regarding `COC(=O)CN(C)c1nc(Nc2ccccc2)ncc1[N+](=O)[O-]`, the IC50 in the series with MDA-MB-231, in the series on A549, with HepG2 [1] and with MCF7 was > 100 µM each time.

By IC50 is commonly meant the concentration at which inhibition is half-maximal. A higher IC50 goes with weaker potency. A word on the solubility: it is how much of the substance goes into solution per volume. High values mean a readily soluble substance, low ones a poorly soluble substance.

The record behind these values is ChEMBL document CHEMBL3822407, “Design, synthesis and antiproliferative activity of novel 5-nitropyrimidine-2,4-diamine derivatives bearing alkyl acetate moiety” (Eur J Med Chem, 2016).
